Data published in ChEMBL document CHEMBL4428033, “The Flavone Luteolin Inhibits Liver X Receptor Activation” (J Nat Prod, 2016).
The source made the active and inactive calls. The rule behind the calls is not given here.

Assays:
[1] = molecular target: T1, Oxysterols receptor LXR-alpha/beta (Mus musculus) (UniProt Q9Z0Y9+Q60644); assay: Inhibition of T0901317-induced LXR-alpha/beta transactivation in mouse RAW264.7 cells assessed as reduction in ABCA1 mRNA expression at 10 uM after 3 hrs by RT-PCR method; assay type: cell-based
Outline: (§1)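 RAW 264.7 macrophages pretreated 1 h with T0901317 (0.01–10 μM, or 1 μM), or left in medium, then luteolin 10, 25 or 50 μM for 3 h. ABCA1 mRNA by SYBR-Green real-time RT-PCR, normalised to HPRT1. Pfaffl fold change versus medium control or the T0901317-treated sample. Three independent experiments in duplicate, mean ± SEM. One-way ANOVA with Dunnett's test.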

[2] = molecular target: T2, Oxysterols receptor LXR-alpha (Homo sapiens) (UniProt Q13133); assay: Inhibition of T0901317-induced human LXR-alpha transcriptional activity after 22 hrs by cell based luciferase reporter gene assay
T2 sequence (whole entry): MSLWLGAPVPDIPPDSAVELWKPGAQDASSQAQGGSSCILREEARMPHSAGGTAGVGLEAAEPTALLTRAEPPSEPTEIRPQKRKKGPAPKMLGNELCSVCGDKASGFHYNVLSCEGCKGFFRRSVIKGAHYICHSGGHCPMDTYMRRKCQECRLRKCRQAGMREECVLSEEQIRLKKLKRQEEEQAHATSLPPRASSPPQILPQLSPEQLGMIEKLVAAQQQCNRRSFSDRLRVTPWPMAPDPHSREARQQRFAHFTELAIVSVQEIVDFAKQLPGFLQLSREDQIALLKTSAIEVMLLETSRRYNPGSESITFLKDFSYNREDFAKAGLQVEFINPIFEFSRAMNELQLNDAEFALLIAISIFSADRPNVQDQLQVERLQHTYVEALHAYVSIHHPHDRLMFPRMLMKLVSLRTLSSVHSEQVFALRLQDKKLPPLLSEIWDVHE
Outline: (§2)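 Commercial LXRα or LXRβ luciferase reporter cells (nonhuman mammalian) kept in medium or given T0901317 0.01–10 μM, alone or with luteolin 10, 25 or 50 μM, for 22 h. Luminescence read per kit instructions, 500 ms read time. RLU plotted against log T0901317 concentration.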

[3] = molecular target: T3, Oxysterols receptor LXR-beta (Homo sapiens) (UniProt P55055); assay: Inhibition of T0901317-induced human LXR-beta transcriptional activity after 22 hrs by cell based luciferase reporter gene assay; outline: as §2
T3 sequence (whole entry): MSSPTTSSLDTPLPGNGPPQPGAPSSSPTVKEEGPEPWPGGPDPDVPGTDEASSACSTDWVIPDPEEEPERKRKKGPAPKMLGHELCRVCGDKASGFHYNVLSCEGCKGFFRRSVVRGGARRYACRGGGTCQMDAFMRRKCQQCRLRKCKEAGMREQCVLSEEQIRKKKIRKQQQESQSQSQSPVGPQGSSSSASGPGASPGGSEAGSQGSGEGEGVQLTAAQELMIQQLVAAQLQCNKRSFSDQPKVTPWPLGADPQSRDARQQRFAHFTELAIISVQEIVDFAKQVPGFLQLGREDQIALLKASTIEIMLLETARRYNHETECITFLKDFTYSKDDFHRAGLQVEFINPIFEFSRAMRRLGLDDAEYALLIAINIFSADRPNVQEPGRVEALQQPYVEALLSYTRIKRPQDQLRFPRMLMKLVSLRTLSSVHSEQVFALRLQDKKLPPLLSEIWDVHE

[4] = molecular target: T2, Oxysterols receptor LXR-alpha (Homo sapiens); assay: Inhibition of T0901317-induced human LXR-alpha transcriptional activity at 10 uM after 22 hrs by cell based luciferase reporter gene assay; outline: as §2
[5] = molecular target: T3, Oxysterols receptor LXR-beta (Homo sapiens); assay: Inhibition of T0901317-induced human LXR-beta transcriptional activity at 10 uM after 22 hrs by cell based luciferase reporter gene assay; outline: as §2
[6] = molecular target: T2, Oxysterols receptor LXR-alpha (Homo sapiens); assay: Transactivation of human LXR-alpha at 10 to 50 uM after 22 hrs by cell based luciferase reporter gene assay; outline: as §2
[7] = molecular target: T3, Oxysterols receptor LXR-beta (Homo sapiens); assay: Transactivation of human LXR-beta at 10 to 50 uM after 22 hrs by cell based luciferase reporter gene assay; outline: as §2
[8] = molecular target: T4, Liver X receptor (Homo sapiens) (UniProt Q13133+P55055); assay: Inhibition of T0901317-induced LXR-alpha/beta transactivation in human HepG2 cells assessed as reduction in SREBP-1c mRNA expression at 50 uM after 12 hrs by RT-PCR method; assay type: cell-based
Outline: (§3)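 HepG2 cells in low-glucose DMEM with 10% FBS, 37 °C, 5% CO2. Pretreated 1 h with T0901317 (0.01–10 μM, or 0.05 or 1 μM), or left in medium, then given luteolin 10, 25 or 50 μM for 12 h. Trizol RNA, SYBR-Green real-time RT-PCR for SREBP-1c, normalised to HPRT1. Pfaffl fold change versus medium control. Two independent experiments in duplicate, mean ± SEM.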

[9] = molecular target: T4, Liver X receptor (Homo sapiens); assay: Inhibition of T0901317-induced LXR-alpha/beta transactivation in human HepG2 cells assessed as reduction in SREBP-1c mRNA expression at 10 to 25 uM after 12 hrs by RT-PCR method; assay type: cell-based; outline: as §3
Liver X receptor = molecular target: T5, Liver X receptor (Homo sapiens, UniProt Q13133+P55055); assay: Transactivation of LXR-alpha/beta in human HepG2 cells assessed as upregulation of SREBP-1c mRNA expression at 10 to 50 uM after 12 hrs by RT-PCR method; assay type: cell-based; settings: hepg2, 12 h; outline: as §3
T5 sequence (Q13133 whole entry): T2 sequence (whole entry)
T5 sequence (P55055 whole entry): T3 sequence (whole entry)

HepG2 [10] = assay: Cytotoxicity against human HepG2 cells assessed as reduction in cell viability at 10 to 50 uM after 12 hrs by MTT assay; assay type: cell-based; settings: hepg2, 12 h
Outline: (§4)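 Cells treated as in the RT-PCR assays (T0901317 pretreatment 1 h, then luteolin 10, 25 or 50 μM; 12 h for HepG2, 3 h for RAW 264.7). MTT added at 37 °C for 60 min (HepG2) or 15 min (RAW 264.7). Formazan dissolved in acidic 2-propanol and read at 570 nm, reference 620 nm.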

HepG2 [11] = assay: Inhibition of T0901317-induced lipid accumulation in human HepG2 cells at 50 uM preincubated for 1 hr followed by T0901317 addition measured after 24 hrs by Oil Red-O dye based microscopic analysis; assay type: functional, cell-based
Outline: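 HepG2 cells preincubated 1 h with luteolin 25 or 50 μM, then T0901317 5 μM added for 24 h. Fixed in 4% paraformaldehyde for 20 min at room temperature. Stained with Oil Red-O (0.6% stock diluted 6:4 with water) for 45 min at room temperature, washed, then imaged by microscopy; absorbance recorded.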

[12] = molecular target: T1, Oxysterols receptor LXR-alpha/beta (Mus musculus); assay: Inhibition of T0901317-induced LXR-alpha/beta transactivation in mouse RAW264.7 cells assessed as reduction in ABCA1 mRNA expression at 25 uM after 3 hrs by RT-PCR method relative to control; assay type: cell-based; outline: as §1
[13] = molecular target: T1, Oxysterols receptor LXR-alpha/beta (Mus musculus); assay: Inhibition of T0901317-induced LXR-alpha/beta transactivation in mouse RAW264.7 cells assessed as reduction in ABCA1 mRNA expression at 50 uM after 3 hrs by RT-PCR method relative to control; assay type: cell-based; outline: as §1
[14] = molecular target: T1, Oxysterols receptor LXR-alpha/beta (Mus musculus); assay: Inhibition of T0901317-induced LXR-alpha/beta transactivation in mouse RAW264.7 cells assessed as reduction in ABCA1 mRNA expression after 3 hrs by RT-PCR method; assay type: cell-based; outline: as §1
[15] = molecular target: T6, Oxysterols receptor LXR-alpha/beta (Mus musculus, UniProt Q9Z0Y9+Q60644); assay: Transactivation of LXR-alpha/beta in mouse RAW264.7 cells assessed as upregulation of ABCA1 mRNA expression at 10 to 50 uM after 3 hrs by RT-PCR method; assay type: cell-based; settings: raw264.7, 3 h; outline: as §1
T6 sequence (Q9Z0Y9 whole entry): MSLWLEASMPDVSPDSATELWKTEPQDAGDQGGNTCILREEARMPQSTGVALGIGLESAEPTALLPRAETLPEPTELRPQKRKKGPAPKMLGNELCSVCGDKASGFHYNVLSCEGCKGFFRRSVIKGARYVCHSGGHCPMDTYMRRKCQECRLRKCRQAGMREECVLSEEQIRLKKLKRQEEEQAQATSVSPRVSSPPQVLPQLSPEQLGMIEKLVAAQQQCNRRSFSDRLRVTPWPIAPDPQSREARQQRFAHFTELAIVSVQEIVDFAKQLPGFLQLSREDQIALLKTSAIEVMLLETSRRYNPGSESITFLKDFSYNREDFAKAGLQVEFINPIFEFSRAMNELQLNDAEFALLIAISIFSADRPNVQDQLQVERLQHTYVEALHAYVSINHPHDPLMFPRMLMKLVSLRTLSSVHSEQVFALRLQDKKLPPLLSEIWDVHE
T6 sequence (Q60644 whole entry): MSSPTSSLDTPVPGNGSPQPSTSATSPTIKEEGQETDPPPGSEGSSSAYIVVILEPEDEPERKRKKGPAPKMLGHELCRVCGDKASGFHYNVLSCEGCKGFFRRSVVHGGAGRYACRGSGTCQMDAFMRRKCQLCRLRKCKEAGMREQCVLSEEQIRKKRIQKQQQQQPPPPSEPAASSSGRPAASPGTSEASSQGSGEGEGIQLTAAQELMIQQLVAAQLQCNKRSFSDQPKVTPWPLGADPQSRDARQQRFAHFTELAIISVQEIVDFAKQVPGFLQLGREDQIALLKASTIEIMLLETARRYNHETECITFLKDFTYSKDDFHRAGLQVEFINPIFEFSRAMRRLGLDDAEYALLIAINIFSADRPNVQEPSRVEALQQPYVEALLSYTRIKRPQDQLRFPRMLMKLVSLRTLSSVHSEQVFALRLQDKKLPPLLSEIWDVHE

RAW264.7 = assay: Cytotoxicity against mouse RAW264.7 cells assessed as reduction in cell viability at 10 to 50 uM after 3 hrs by MTT assay; assay type: cell-based; settings: raw264.7, 3 h; outline: as §4
Mus musculus [16] = assay: Antihyperlipidemic activity in ethanol-induced steatosis C57BL/6 mouse model assessed as inhibition of serum triacylglycerol level at 50 mg/kg, po administered daily through oral gavage for 2 weeks by colorimetric method relative to control; assay type: functional; settings: C57BL/6, po, 336 h
Mus musculus [17] = assay: Antihyperlipidemic activity in ethanol-induced steatosis C57BL/6 mouse model assessed as inhibition of serum LDL cholesterol level at 50 mg/kg, po administered daily through oral gavage for 2 weeks by colorimetric method relative to control; assay type: functional; settings: C57BL/6, po, 336 h

Compound: O=c1cc(-c2ccc(O)c(O)c2)oc2cc(O)cc(O)c12 [LUTEOLIN]
- inhibition [1]: inactive
- inhibition [2]: Dose-dependent effect
- inhibition [3]: Dose-dependent effect
- inhibition [4]: inactive
- inhibition [5]: inactive
- Activity [6]: inactive
- Activity [7]: inactive
- inhibition [8]: Active
- inhibition [9]: inactive
- Activity (Liver X receptor): Not Active
- Activity (HepG2 [10]): Non-Toxic
- inhibition (HepG2 [11]): Active
- inhibition [12]: 41%
- inhibition [13]: 64%
- inhibition [14]: Dose-dependent effect
- Activity [15]: Not Active
- Activity (RAW264.7): Non-Toxic
- inhibition in vivo at 50 mg/kg (Mus musculus [16]): 22%
- inhibition in vivo at 50 mg/kg (Mus musculus [17]): 52%
